From ChEMBL document CHEMBL1151849, “Antioxidant hydroquinones substituted by beta-1,6-linked oligosaccharides in wheat germ” (J Nat Prod, 2009)
Active and inactive are the calls of the source. The rule behind the calls is not given here.

Legend:
[1] = Antioxidant activity assessed as trolox equivalents of ABTS radical scavenging activity by TEAC assay; type: functional
Procedure, shortened: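 ABTS radical cation generated from 7 mM ABTS plus 2.5 mM K2S2O8 in water, kept dark at room temperature 16-18 h, then diluted in aqueous 50% EtOH to A734 0.70 ± 0.02. 10.0, 20.0 or 30.0 µL of 1.00 mM aqueous compound added to 2.00 mL radical solution. A734 decrease recorded from 15 s to 5 min. Calibration curves compared with Trolox, expressed as mM Trolox equivalent to 1 mM compound.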

[2] = test system: Radical scavenging activity; test: Antioxidant activity assessed as ABTS radical cation scavenging activity by TEAC assay
[3] = test system: Nucleic Acid; test: Protection against H2O2-induced DNA damaging activity of pBR322 assessed as induction of single stranded breaks by gel electrophoresis; conditions: Escherichia coli
Procedure, shortened: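 pBR322 plasmid (100 ng) incubated 1 h at 37 °C in 100 mM sodium phosphate pH 7.4 with 0.3% H2O2 and 30, 100, 300 ng or 1 µg compound. Reaction volume was 12 µL. Analysed on a 0.7% agarose gel run 1.5 h at 80 V, stained with 0.5 µg/mL ethidium bromide for 15 min, then imaged under UV.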

SMILES: COc1cc(O[C@@H]2O[C@H](CO[C@@H]3O[C@H](CO)[C@@H](O)[C@H](O)[C@H]3O)[C@@H](O)[C@H](O)[C@H]2O)cc(OC)c1O
- Activity [1]: 0.85
- Activity [2]: Active

SMILES: COc1cc(O[C@@H]2O[C@H](CO[C@@H]3O[C@H](CO[C@@H]4O[C@H](CO[C@@H]5O[C@H](CO)[C@@H](O)[C@H](O)[C@H]5O)[C@@H](O)[C@H](O)[C@H]4O)[C@@H](O)[C@H](O)[C@H]3O)[C@@H](O)[C@H](O)[C@H]2O)ccc1O
- Activity [1]: 0.88
- Activity [2]: Active

SMILES: COc1cc(O[C@@H]2O[C@H](CO[C@@H]3O[C@H](CO[C@@H]4O[C@H](CO)[C@@H](O)[C@H](O)[C@H]4O)[C@@H](O)[C@H](O)[C@H]3O)[C@@H](O)[C@H](O)[C@H]2O)cc(OC)c1O
- Activity [1]: 0.8
- Activity [2]: Active

SMILES: COc1cc(O[C@@H]2O[C@H](CO[C@@H]3O[C@H](CO)[C@@H](O)[C@H](O)[C@H]3O)[C@@H](O)[C@H](O)[C@H]2O)ccc1O
- Activity [1]: 0.94
- Activity [2]: Active

SMILES: COc1cc(O[C@@H]2O[C@H](CO[C@@H]3O[C@H](CO[C@@H]4O[C@H](CO)[C@@H](O)[C@H](O)[C@H]4O)[C@@H](O)[C@H](O)[C@H]3O)[C@@H](O)[C@H](O)[C@H]2O)ccc1O
- Activity [1]: 0.97
- Activity [2]: Active
- Activity [3]: Dose-dependent effect

SMILES: OC[C@H]1O[C@@H](OC[C@H]2O[C@@H](OC[C@H]3O[C@@H](Oc4ccc(O)cc4)[C@H](O)[C@@H](O)[C@@H]3O)[C@H](O)[C@@H](O)[C@@H]2O)[C@H](O)[C@@H](O)[C@@H]1O
- Activity [1]: 1.12

SMILES: COc1cc(O)ccc1O[C@@H]1O[C@H](CO[C@@H]2O[C@H](CO[C@@H]3O[C@H](CO)[C@@H](O)[C@H](O)[C@H]3O)[C@@H](O)[C@H](O)[C@H]2O)[C@@H](O)[C@H](O)[C@H]1O
- Activity [1]: 1.76
